{"source": "ChEMBL document CHEMBL1806486", "about": "“Discovery and evaluation of 3-phenyl-1H-5-pyrazolylamine-based derivatives as potent, selective and efficacious inhibitors of FMS-like tyrosine kinase-3 (FLT3)” (Bioorg Med Chem, 2011)", "key": {"MOLM-13 [1]": {"system": "MOLM-13", "experiment": "Antitumor activity against human MOLM13 cells xenografted in athymic nu/nu nude mouse assessed as tumor growth regression at 50 mg/kg, iv qd administered for 1 to 5 and 8 to 12 days", "format": "functional, organism-based", "design": "dose 50 mg/kg", "in_short": "(§1)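 Athymic nu/nu mice (9 weeks old) received 1 × 10^6 MOLM-13 cells s.c. in the left flank. They were randomized at a mean tumor volume of about 200 mm3, with 7–8 per group. Dosing was iv once daily at 10 or 50 mg/kg on days 1–5 and 8–12, in 10% DMSO/20% Cremophor/70% saline. Vehicle controls were dosed the same way. Caliper volume = (width × length²)/2, reported as mean ± SEM.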"}, "MV4-11 [2]": {"system": "MV4-11", "experiment": "Antitumor activity against human MV4-11 cells xenografted in athymic nu/nu nude mouse assessed as inhibition of tumor growth at 50 mg/kg, iv qd for 1 to 5 and 8 to 12 days", "format": "functional, organism-based", "design": "dose 50 mg/kg", "in_short": "(§2)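 Nude nu/nu mice (9 weeks old) received 1 × 10^6 MV4;11 cells s.c. in the left flank. Treatment began at a mean tumor volume of about 500 mm3, with n = 8 per group. Dosing was iv once daily at 10, 25 or 50 mg/kg on days 1–5 and 8–12, in DMSO/Cremophor/saline vehicle, with vehicle controls. Tumor volume was measured by caliper as (width × length²)/2.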"}, "[3]": {"experiment": "Clearance in Sprague-Dawley rat at 5 mg/kg, iv and 20 mg/kg, po", "format": "ADME, organism-based", "settings": "in vivo"}, "Mus musculus": {"system": "Mus musculus", "experiment": "Toxicity in athymic nu/nu nude mouse harboring xenografted human MV4:11 cells assessed as reduction of body weight at 50 mg/kg, iv for continuous 5 days", "format": "organism-based", "design": "dose 50 mg/kg, route intravenous; scale not given: the % may be the effect or the level left", "settings": "in vivo, 120 h"}, "MOLT-4": {"system": "MOLT-4", "experiment": "Antiproliferation activity against human MOLT4 after 72 hrs by MTS method", "format": "functional", "settings": "MOLT-4, 72 h"}, "[4]": {"biological_target": "Vascular endothelial growth factor receptor 2 (Homo sapiens, UniProt P35968)", "sequence (P35968 whole entry)": "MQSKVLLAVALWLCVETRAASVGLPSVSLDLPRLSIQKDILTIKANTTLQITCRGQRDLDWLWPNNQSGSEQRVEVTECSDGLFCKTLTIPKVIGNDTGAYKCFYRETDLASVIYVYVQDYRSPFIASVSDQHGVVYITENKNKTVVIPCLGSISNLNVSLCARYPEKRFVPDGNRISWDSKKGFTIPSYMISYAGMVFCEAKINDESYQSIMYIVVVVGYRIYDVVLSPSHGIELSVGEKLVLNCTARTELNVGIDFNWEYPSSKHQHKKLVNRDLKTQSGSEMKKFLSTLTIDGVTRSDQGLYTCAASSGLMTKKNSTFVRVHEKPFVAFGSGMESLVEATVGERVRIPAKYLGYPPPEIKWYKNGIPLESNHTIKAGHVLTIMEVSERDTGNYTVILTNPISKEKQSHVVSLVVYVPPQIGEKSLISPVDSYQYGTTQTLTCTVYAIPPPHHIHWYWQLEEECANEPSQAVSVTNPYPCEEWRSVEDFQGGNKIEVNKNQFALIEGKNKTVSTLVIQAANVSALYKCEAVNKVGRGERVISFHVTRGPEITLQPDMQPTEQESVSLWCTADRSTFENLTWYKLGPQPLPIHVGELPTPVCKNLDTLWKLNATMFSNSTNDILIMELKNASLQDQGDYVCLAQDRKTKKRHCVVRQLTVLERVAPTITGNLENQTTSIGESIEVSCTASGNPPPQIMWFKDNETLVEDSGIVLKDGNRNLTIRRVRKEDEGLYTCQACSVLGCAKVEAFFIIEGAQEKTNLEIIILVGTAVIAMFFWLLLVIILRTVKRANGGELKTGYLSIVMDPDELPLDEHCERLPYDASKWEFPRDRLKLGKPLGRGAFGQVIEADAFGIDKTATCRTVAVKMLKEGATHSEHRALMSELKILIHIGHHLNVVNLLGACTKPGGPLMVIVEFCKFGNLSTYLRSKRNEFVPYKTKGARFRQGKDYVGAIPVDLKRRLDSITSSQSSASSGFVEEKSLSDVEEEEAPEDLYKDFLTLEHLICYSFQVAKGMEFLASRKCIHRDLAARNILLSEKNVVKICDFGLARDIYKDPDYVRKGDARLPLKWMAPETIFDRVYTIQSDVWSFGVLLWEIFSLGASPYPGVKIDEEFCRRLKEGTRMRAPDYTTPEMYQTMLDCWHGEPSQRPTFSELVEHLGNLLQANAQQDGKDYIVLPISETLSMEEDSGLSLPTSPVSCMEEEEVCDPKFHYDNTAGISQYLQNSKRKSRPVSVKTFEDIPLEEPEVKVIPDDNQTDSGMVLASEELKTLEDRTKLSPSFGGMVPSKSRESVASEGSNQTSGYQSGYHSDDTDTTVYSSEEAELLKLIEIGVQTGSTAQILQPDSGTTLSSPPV", "experiment": "Inhibition of recombinant GST-tagged VEGFR2 expressed in Sf9 insect cells after 120 mins by Kinase-Glo assay", "format": "cell-based"}, "[5]": {"experiment": "Antiproliferation activity against human RS4:11 cells expressing wild type FLT3 after 72 hrs by MTS method", "format": "functional", "settings": "RS4-11, 72 h"}, "U-937": {"system": "U-937", "experiment": "Antiproliferation activity against human FLT3 gene-deficient U937 cells after 72 hrs by MTS method", "format": "functional", "settings": "U-937, 72 h"}, "[6]": {"experiment": "Half life in Sprague-Dawley rat at 5 mg/kg, iv and 20 mg/kg, po", "format": "ADME, organism-based", "settings": "in vivo"}, "MV4-11 [7]": {"system": "MV4-11", "experiment": "Antitumor activity against human MV4-11 cells xenografted in athymic nu/nu nude mouse assessed as inhibition of tumor growth at 50 mg/kg, iv qd for 1 to 5 and 8 to 12 days measured after completion of treatment", "format": "functional, organism-based", "design": "dose 50 mg/kg", "in_short": "as §2"}, "MV4-11 [8]": {"system": "MV4-11", "experiment": "Antitumor activity against human MV4-11 cells xenografted in athymic nu/nu nude mouse assessed as tumor regrowth at 50 mg/kg, iv qd for 1 to 5 and 8 to 12 days measured after 20 days", "format": "functional, organism-based", "design": "dose 50 mg/kg", "in_short": "as §2"}, "MOLM-13 [9]": {"system": "MOLM-13", "experiment": "Antitumor activity against human MOLM13 cells xenografted in iv dosed athymic nu/nu nude mouse assessed as inhibition of tumor growth administered qd for two weeks", "format": "functional, organism-based", "in_short": "as §1"}, "[10]": {"biological_target": "Vascular endothelial growth factor receptor 1 (Homo sapiens, UniProt P17948)", "sequence (P17948 whole entry, the tested form may be a part)": "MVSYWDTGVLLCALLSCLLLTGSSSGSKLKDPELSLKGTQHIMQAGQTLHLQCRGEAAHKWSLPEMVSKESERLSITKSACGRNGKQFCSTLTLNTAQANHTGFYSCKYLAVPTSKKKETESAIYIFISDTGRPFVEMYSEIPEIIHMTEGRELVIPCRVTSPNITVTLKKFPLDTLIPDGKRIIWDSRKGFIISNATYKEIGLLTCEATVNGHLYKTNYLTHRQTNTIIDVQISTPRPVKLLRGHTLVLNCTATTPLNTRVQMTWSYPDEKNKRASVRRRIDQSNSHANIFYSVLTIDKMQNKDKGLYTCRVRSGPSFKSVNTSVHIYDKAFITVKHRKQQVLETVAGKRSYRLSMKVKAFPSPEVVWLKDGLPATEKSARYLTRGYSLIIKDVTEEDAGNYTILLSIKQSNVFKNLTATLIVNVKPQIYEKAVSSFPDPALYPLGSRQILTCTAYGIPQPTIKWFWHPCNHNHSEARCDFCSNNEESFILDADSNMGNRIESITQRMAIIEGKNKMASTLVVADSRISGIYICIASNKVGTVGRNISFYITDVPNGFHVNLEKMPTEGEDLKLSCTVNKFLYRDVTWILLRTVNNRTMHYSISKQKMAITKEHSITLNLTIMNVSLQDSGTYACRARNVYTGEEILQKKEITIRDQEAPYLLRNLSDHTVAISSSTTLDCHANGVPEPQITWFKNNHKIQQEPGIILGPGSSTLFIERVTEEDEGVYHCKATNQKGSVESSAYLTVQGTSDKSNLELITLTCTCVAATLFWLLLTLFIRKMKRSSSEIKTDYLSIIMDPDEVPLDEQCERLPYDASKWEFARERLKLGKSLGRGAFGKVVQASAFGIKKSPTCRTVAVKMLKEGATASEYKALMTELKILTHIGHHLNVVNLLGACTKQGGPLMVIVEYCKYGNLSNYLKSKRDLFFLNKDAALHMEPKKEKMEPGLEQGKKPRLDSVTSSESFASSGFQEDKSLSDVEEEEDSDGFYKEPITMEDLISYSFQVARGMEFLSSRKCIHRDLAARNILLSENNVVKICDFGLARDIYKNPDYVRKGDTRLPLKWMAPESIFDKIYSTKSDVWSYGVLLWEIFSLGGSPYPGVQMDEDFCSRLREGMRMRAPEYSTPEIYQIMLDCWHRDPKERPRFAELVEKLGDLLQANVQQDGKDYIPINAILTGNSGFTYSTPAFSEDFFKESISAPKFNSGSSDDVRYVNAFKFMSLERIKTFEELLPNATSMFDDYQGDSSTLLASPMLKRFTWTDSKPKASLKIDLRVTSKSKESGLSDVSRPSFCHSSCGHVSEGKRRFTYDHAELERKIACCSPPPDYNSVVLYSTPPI", "experiment": "Inhibition of recombinant GST-tagged VEGFR1 expressed in Sf9 insect cells after 120 mins by Kinase-Glo assay", "in_short": "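GST-VEGFR1 (R781–I1338) or GST-VEGFR2 (V789–V1356) kinase domain, 50–100 ng, from Sf9 cells. Read-out was Kinase-Glo Plus luminescence.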"}}, "note": "Active and inactive are the calls of the source. No cut-off for these calls is given here."}
{"smiles": "Cc1nc(Nc2cc(-c3cccc(NS(=O)(=O)c4ccccc4)c3)n[nH]2)cc(N2CCN(C)CC2)n1", "values": [{"measurement": "Activity", "setting": "MOLM-13 [1]", "value": "Active"}, {"measurement": "Activity", "setting": "MV4-11 [2]", "value": "Active"}, {"measurement": "clearance", "setting": "[3]", "value": 57.4, "unit": "mL/min/kg"}, {"measurement": "Activity", "setting": "Mus musculus", "value": "< 3", "unit": "%"}, {"measurement": "GI50", "setting": "MOLT-4", "value": 7.4, "unit": "µM"}, {"measurement": "IC50", "setting": "[4]", "value": 0.29, "unit": "µM"}, {"measurement": "GI50", "setting": "[5]", "value": 10, "unit": "µM"}, {"measurement": "GI50", "setting": "U-937", "value": "> 20", "unit": "µM"}, {"measurement": "half-life", "setting": "[6]", "value": 4.2, "unit": "h"}, {"measurement": "Activity", "setting": "MV4-11 [7]", "value": "Active"}, {"measurement": "Activity", "setting": "MV4-11 [8]", "value": "inactive"}, {"measurement": "Activity", "setting": "MOLM-13 [9]", "value": "Dose-dependent effect"}, {"measurement": "IC50", "setting": "[10]", "value": 0.31, "unit": "µM"}]}
